Results gathered from unrelated publications.
Each line is one published result; the experiments were not run side by side.
Cell line: A549
Effect on: cell growth or viability

COc1cccc(NC(=O)CN2C(=O)/C(=C/c3ccc(F)cc3)SC2=S)c1
inhibition (MTT; 10 µM): 22.3%

COc1ccc(-c2nc(NN=C3C(=O)Nc4ccc(Cl)cc43)c3ccccc3n2)cc1OC
inhibition (30 µM): 10.9%

O=C(CN1C(=O)/C(=C/c2cccc([N+](=O)[O-])c2)SC1=S)Nc1ccccc1
inhibition (MTT; 10 µM): 22.2%

COc1ccc(-c2nc(NN=C3C(=O)Nc4ccccc43)c3ccccc3n2)cc1OC
inhibition (30 µM): 58.6%

CN1C(=O)/C(=N\NC(=O)c2cc3ccccc3[nH]2)c2ccccc21
inhibition (30 µM): 94.9%

O=C(CN1C(=O)/C(=C/c2ccccc2Cl)SC1=S)Nc1ccccc1
inhibition (MTT; 10 µM): 20.5%

COc1cc2ncnc(NN=C3C(=O)Nc4ccc(Br)cc43)c2cc1OC
inhibition (10 µM): -4.3%

COc1ccc2c(c1)/C(=N/NC(=O)c1cc3ccccc3[nH]1)C(=O)N2C
inhibition (30 µM): 97.4%

COc1cccc(/C=C2\SC(=S)N(CC(=O)Nc3ccccc3)C2=O)c1
inhibition (MTT; 10 µM): 25.7%

COc1ccc2c(c1)C(=NNc1nc3ccccc3n(C)c1=O)C(=O)N2
inhibition (30 µM): 85.9%

CN1C(=O)/C(=N\NC(=O)c2cc3ccccc3[nH]2)c2cc(Cl)ccc21
inhibition (30 µM): 95.8%

COc1ccc(/C=C2\SC(=S)N(CC(=O)Nc3ccccc3)C2=O)cc1
inhibition (MTT; 10 µM): 23%

COc1cc(CNC(=O)C[C@H](C)CCC=C(C)C)ccc1OCc1cn(-c2ccc(Cl)cc2)nn1
inhibition (SRB; 10 µM): 55%

CCN(CC)CCNC(=O)c1c(C)[nH]c(/C=C2\C(=O)Nc3ccc(F)cc32)c1C
inhibition (30 µM): 85.7%

Cn1c(=O)c(NN=C2C(=O)Nc3ccccc32)nc2ccccc21
inhibition (30 µM): 95.2%

O=C1Nc2ccccc2/C1=N/NC(=O)c1cc2ccccc2[nH]1
inhibition (30 µM): 90.9%

O=C(CN1C(=O)/C(=C/c2ccc(O)cc2)SC1=S)Nc1ccccc1
inhibition (MTT; 10 µM): 29.6%

Cn1c(=O)c(NN=C2C(=O)Nc3ccc(Br)cc32)nc2ccccc21
inhibition (30 µM): 84.9%

CN1C(=O)/C(=N\NC(=O)c2cc3ccccc3[nH]2)c2cc(F)ccc21
inhibition (30 µM): 90.3%
